Screens (PubChem)
Compounds with a hit are over-represented: about 2.3% of the library has one in this group of screens.
COUP-TFII inh – inhibitors of human COUP-TFII (NR2F2) | 370,000 tested, 0.7% active | HEK293T NGFI-A luciferase reporter, luminescence | AID 686940 | inhibition, % at 8.6 µM | P24468;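 active means inhibition above a per-plate cutoff, mean inhibition of test wells between control levels plus 3 SD, cut at about 38% in these data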;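 further: cells cotransfected with COUP-TFII expression vector driving the NGFI-A reporter; 0% = median of COUP-TF2 test wells and 100% = reporter-only cells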
GalR3 antagonist – human GalR3 antagonism; O60755; HEK293 GalR3-CNG cAMP membrane potential fluorescence; galR3 body fused to GalR1 C-terminus; inhibition, % at 3 µM; 360,000 tested, 0.44% active;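 active means inhibition above the screen-wide average plus 3 SD, cut at about 13% in these data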;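 further: forskolin and galanin both at EC90 stimulate the cells; cAMP rise reported by CNG channel membrane potential dye signal; 0% = forskolin plus galanin with DMSO and 100% = forskolin alone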
Target sequence (O60755 1-299 limits assumed): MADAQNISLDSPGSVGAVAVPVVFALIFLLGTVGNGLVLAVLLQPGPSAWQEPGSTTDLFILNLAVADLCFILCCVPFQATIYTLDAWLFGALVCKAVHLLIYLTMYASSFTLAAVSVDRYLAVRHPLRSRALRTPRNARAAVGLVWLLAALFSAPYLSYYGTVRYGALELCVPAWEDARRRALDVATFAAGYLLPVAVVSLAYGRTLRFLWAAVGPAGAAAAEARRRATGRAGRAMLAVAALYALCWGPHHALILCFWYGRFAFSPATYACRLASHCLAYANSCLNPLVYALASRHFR
NR2E3 ag-1 – activates human photoreceptor nuclear receptor NR2E3; Q9Y5X4; GST-NR2E3/biotin-RetCOR TR-FRET, 1536-well; inhibition of corepressor binding, % at 4.78 µM; 320,000 tested, 0.12% active; AID 2300;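 active means percent inhibition above the cutoff of mean plus 3 SD of all tested compounds, set per screening campaign, cut at about 20% in these data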;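 further: 0% = DMSO wells and 100% = biotin wells as full block of FRET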
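System: GST-tagged NR2E3 plus biotinylated RetCOR corepressor; Buffer or medium: pH 7.5 Tris-based buffer; Probe or stimulus: RetCOR corepressor, biotinylated, 7 nM; Doses: compound at 4.8 µM, single dose; Schedule: 5 h incubation at 4 °C; Technique: time-resolved FRET; Evaluation: percent inhibition of TR-FRET ratio; Replication: one well per compound, singlicate testing.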
CHT inh – inhibits the human high affinity choline transporter; AID 488975; Q9GZV3; CHT-expressing cells, membrane potential dye, choline response; stronger effect = lower value; B-score at 10 µM; 310,000 tested, 0.86% active;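 active means B-score over 3 SD under the library average, and starting fluorescence ratio not unusually high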;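 further: choline stimulus applied at its EC90 after an EC20 pre-addition; B-score computed on integrated fluorescence ratio after choline addition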
CHT allo act – allosterically activates the human high affinity choline transporter. Q9GZV3. CHT-expressing cells, membrane potential dye, choline EC20; stronger effect = higher value; LV-AA mutant CHT in HEK293 cells. B-score at 10 µM. 310,000 tested, 0.49% active. AID 488977;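 active means initial fluorescence not abnormally high and integrated response B-score, plate-corrected, over 3 SD above library mean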
NR2E3 ag-2 – human photoreceptor-specific nuclear receptor agonism; Q9Y5X4; 360,000 tested, 0.35% active; inhibition of corepressor binding, % at 3.98 µM; CHO-S Gal4-NCOR/VP16-NR2E3 two-hybrid, luciferase; AID 602229;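 active means inhibition above the mean of all tested compounds plus 3 SD, cut at about 70% in these data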;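 further: 0% = DMSO with NR2E3 transfected cells and 100% = cells lacking NR2E3 construct; higher means lower luciferase signal from less NR2E3 corepressor binding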
VP16 Luc counter – VP16 inhibition counter-screen for COUP-TFII; shares compounds with COUP-TFII inh; AID 687007; inhibition, % at 8.5 µM; 2,500 tested, 25% active; HEK293 Gal4-VP16 luciferase reporter, luminescence; in the data active means inhibition above about 13%
NR2F2 inh conf – confirmation of human COUP-TFII (NR2F2) inhibitors; AID 687008; shares compounds with COUP-TFII inh; HEK293 NGFI-A luciferase reporter, luminescence; 2,500 tested, 45% active; inhibition, % at 8.5 µM;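 active means mean inhibition over three repeats above a set limit taken from the earlier primary screen, cut at about 38% in these data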;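 further: 100% = cells given the luciferase reporter alone without the COUP-TF2 vector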
The depositor's hits bear a star; i = inactive; . = no result given; ! = a repeat was not active.

SMILES	COUP-TFII inh	GalR3 antagonist	NR2E3 ag-1	CHT inh	CHT allo act	NR2E3 ag-2	VP16 Luc counter	NR2F2 inh conf
CC(C)C[C@@H]1COc2cc(F)ccc2S(=O)(=O)N1C	3.9	.	.	.	.	.	.	.
Cc1ccc(Cn2cc(CN(C3CC3)S(=O)(=O)c3ccccc3Br)nn2)cc1	-3.9	.	.	.	.	.	.	.
CC1=CC(=O)C(C(C)C)=C/C1=N\OS(=O)(=O)c1ccccc1	81.9*	.	.	.	.	.	6.3	13.3
Cc1cc(C)c(C#N)c(SCS(=O)Cc2ccc(Cl)cc2)n1 (stereo not given)	-1.4	-11.6	2.9	i	i	-21.8	.	.
CCCCNC(=O)C1(C)CCCCN1C(=O)c1ccc2c(c1)C(C)(C)CCC2(C)C (stereo not given)	37.9*	-8.0	.	.	.	11.1	-4.3	29.4
Cc1ccc(-c2noc(CCCC(=O)NC3CCCC3)n2)cc1	48.1*	-7.9	2.5	i	i	0.4	15.7*	14.8
Cc1cccc(-c2cccc3c4c([nH]c23)[C@@H]2C[C@H](N(C)C(=O)NC3CCCCC3)[C@H]([C@H](C)O)C(=O)N2CC4)c1	25.2	.	.	.	.	.	.	.
CCOc1ccc(-c2cc(CCCC(=O)NCCCOC)no2)cc1	59.2*	-6.6	3.5	i	i	-19.4	22.8*	3.3
COCCCNC(=O)C[C@H]1C[C@@]2(C(=O)OC)C(=C[C@H](C(C)C)O[C@@H]2C2CC2)N(CCc2ccc(OC)c(OC)c2)C1=O	-3.5	.	.	.	.	.	.	.
CC(Sc1ncnc2sccc12)C(=O)Nc1ccc(S(N)(=O)=O)cc1 (stereo not given)	-1.5	-6.6	.	.	.	10.6	.	.
CN1/C(=C\C=C2/SC(=S)NC2=O)C(C)(C)c2ccccc21	41.8*	-8.0	0.9	i	i	2.3	13.7*	23.7
Cn1c(SCCc2ccccc2)nnc1-c1ccco1	-33.7	.	.	.	.	.	.	.
NCCCNc1nc(N)c([N+](=O)[O-])c(NC2CCCCC2)n1	41.1*	-14.9	0.0	i	i	33.9	-26.4	24.0
O=S1(=O)c2ccc(N3CCCC3)cc2Oc2ccccc2CN1Cc1cn(Cc2cccc(C(F)(F)F)c2)nn1	8.3	.	.	.	.	.	.	.
CC(C)(N[C@@H](Cc1ccccc1)C(=O)NCCc1c[nH]c2ccccc12)C(=O)NC1CCCCC1	-28.5	.	.	.	.	.	.	.
Cc1cccc[n+]1CCCCCCCCCC[n+]1ccccc1C	29.9	-6.5	-0.4	i	i	2.5	.	.
COC(=O)c1ccccc1NC1=C/C(=N\S(=O)(=O)c2cccs2)c2ccccc2C1=O	15.6	-3.9	6.6	i	i	10.6	.	.
Cc1ccccc1NC(=O)OC1CCC12CCC(c1ccccc1)CC2 (stereo not given)	-5.1	.	.	.	.	.	.	.
O=C(CCCN1C(=O)/C(=C/c2ccccc2Cl)SC1=S)NNC(=O)c1ccc(Cl)cc1Cl	71.7*	-2.2	-0.6	i	i	-13.1	39.3*	41.7*
COc1ccc(OC)c(NC(=O)CCC(=O)Oc2ccc(C)cc2)c1	38.9*	-8.5	0.9	i	i	-3.9	-5.8	0.4
COC(=O)[C@]12C[C@H](CC(=O)N3CCCC3)C(=O)N(Cc3ccc(Cl)cc3Cl)C1=C[C@H](C(C)(C)C)O[C@@H]2C	8.4	.	.	.	.	.	.	.
CCN1CCN(c2cc(C)c3cc(NC(=S)N4CCCC(C)C4)ccc3n2)CC1 (stereo not given)	46.1*	-5.2	-0.1	i	i	39.4	26.1*	35.0
CCC(C)Oc1ccc(C(=O)Nc2ccc(CN3CCOCC3)cc2)cc1 (stereo not given)	40.0*	-9.8	.	i	i	-4.0	-15.9	12.3
Cn1cc(S(=O)(=O)N2CCc3ccccc32)cc1C(=O)NC(C)(C)C	59.3*	.	1.6	i	i	37.3	4.8	45.2*
CCc1nc2ccc(C(=O)NCCCN3CCN(c4ccc(F)cc4)CC3)cc2nc1CC	-2.2	-6.0	2.3	i	i	0.3	.	.
O=C(CCCN1C(=O)/C(=C/c2ccccc2Cl)SC1=S)NNC(=O)c1ccccc1	64.3*	-3.4	-0.3	i	i	23.5	28.3*	38.3*
CC(C)CCN1C(=O)COc2ccccc2C1c1nnnn1-c1ccc2c(c1)OCCO2 (stereo not given)	7.7	.	.	.	.	.	.	.
